From ChEMBL document CHEMBL1156799, “Synthesis and biological evaluation of N-hydroxyphenylacrylamides and N-hydroxypyridin-2-ylacrylamides as novel histone deacetylase inhibitors” (J Med Chem, 2010)

What was measured:
[1] = Metabolic stability in mouse liver microsomes assessed as half life; type: ADME, Microsome
[2] = Metabolic stability in mouse hepatic microsomes at 1 uM after 30 mins at 37 degC; conditions: liver microsomes
[3] = Metabolic stability in human hepatic microsomes at 1 uM after 30 mins at 37 degC; type: ADME; conditions: liver microsomes, read-out: Stability
Outline: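 Compound at 1 μM preincubated 10 min at 37 °C in potassium phosphate buffer pH 7.4 with 0.5 mg/mL human or mouse hepatic microsomes; NADP/G6P/G6P-DH cofactor mix added; samples at 0 and 30 min analysed by LC-MS/MS (MRM, verapamil internal standard); % remaining = area 30 min/area 0 min × 100.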

[4] = AUC (0 to 24 hrs) in CD1 mouse at 5 mg/kg, iv; type: ADME, organism-based; parameters: time < 24 hr, dose 5 mg/kg, route intravenous; conditions: plasma
Outline: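 Mice given single iv dose of 5 mg/kg, compound in normal saline at 1 mg/mL as rapid bolus; 27-30 animals per group; blood sampled at several times after dosing, plasma separated by centrifugation, proteins precipitated, stored -80 °C, analysed by LC/MS/MS (ESI).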

[5] = Oral bioavailability in CD1 mouse at 15 mg/kg; type: ADME, organism-based; conditions: in vivo
Outline: (§1)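 Mice dosed orally by gavage at 15 mg/kg, compound in water at 3 mg/mL of the base; iv comparison dose 5 mg/kg in normal saline; 27-30 animals per group; plasma from serial blood samples, protein-precipitated, kept at -80 °C, quantified by LC/MS/MS.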

[6] = Clearance in CD1 mouse at 5 mg/kg, iv; conditions: in vivo
[7] = Half life in CD1 mouse at 15 mg/kg, po; type: ADME, organism-based; parameters: dose 15 mg/kg, route oral; conditions: in vivo; outline: as §1
Mus musculus [8] = assay: Volume of distribution at steady state in CD1 mouse at 5 mg/kg, iv; conditions: in vivo
[9] = AUC (0 to infinity) in CD1 mouse at 5 mg/kg, iv; type: ADME, organism-based; parameters: time infinity, dose 5 mg/kg, route intravenous; conditions: plasma
in vitro = conditions: human, liver microsomes
Mus musculus [10] = organism: Mus musculus; assay: Hepatic blood flow in mouse; type: ADME, organism-based, Liver

| remaining at 0.5 h, 1 µM [2] [%] | remaining at 0.5 h, 1 µM [3] [%] | bioavailability [5] [%] | clearance [6] [mL/min/kg] | half-life [7] [h] | Vdss (Mus musculus [8]) [L/kg] | AUC(0-inf) [9] [ng·h/mL] | SMILES | also measured |
| --- | --- | --- | --- | --- | --- | --- | --- | --- |
| – | – | – | – | – | – | – | O=C(/C=C/c1ccc2c(c1)nc(CCc1ccccc1)n2CCN1CCCC1)NO | half-life [1]: 0.05 h |
| 9.1 | 33 | – | – | – | – | – | CN1CCN(c2ccc(C(=O)/C=C/c3ccc(/C=C/C(=O)NO)cc3)cc2)CC1 | – |
| 46 | 51 | 2.6 | 29.2 | 7.3 | 16.07 | – | CN1CCN(Cc2ccc(C(=O)/C=C/c3cccc(/C=C/C(=O)NO)n3)cc2)CC1 | AUC(0-t) at 24 h [4]: 2520 ng·h/mL |
| 6 | 9 | – | – | – | – | – | O=C(/C=C/c1cccc(/C=C/C(=O)c2ccccc2)c1)NO | – |
| 53 | 93 | 4.5 | 55.8 | 5.55 | 11.7 | 1490 | CN1CCN(Cc2ccccc2C(=O)/C=C/c2ccc(/C=C/C(=O)NO)nc2)CC1 | – |
| 33 | 44 | – | – | – | – | – | CN1CCN(Cc2ccc(C(=O)/C=C/c3cccc(/C=C/C(=O)NO)c3)cc2)CC1 | – |
| 11 | 38 | – | – | – | – | – | O=C(/C=C/c1cccc(/C=C/C(=O)c2ccccc2)n1)NO | – |
| 34 | 38 | 18.1 | 119 | 2 | 5.4 | 698 | CN1CCN(c2ccccc2C(=O)/C=C/c2ccc(/C=C/C(=O)NO)cc2)CC1 | – |
| 40 | 45 | – | – | – | – | – | CN1CCN(Cc2cccc(C(=O)/C=C/c3cccc(/C=C/C(=O)NO)n3)c2)CC1 | – |
| 19 | 35 | – | – | – | – | – | CN1CCN(c2ccc(C(=O)/C=C/c3cccc(/C=C/C(=O)NO)n3)cc2)CC1 | – |
| 46 | 32 | 3.9 | 113 | 6.7 | 28.4 | 736 | CN1CCN(Cc2cccc(C(=O)/C=C/c3ccc(/C=C/C(=O)NO)nc3)c2)CC1 | – |
| 3.8 | 43 | – | – | – | – | – | CN1CCN(c2ccc(C(=O)/C=C/c3ccc(/C=C/C(=O)NO)nc3)cc2)CC1 | – |
| 17 | 61 | – | – | – | – | – | CN1CCN(Cc2ccc(C(=O)/C=C/c3ccc(/C=C/C(=O)NO)cc3)cc2)CC1 | – |
| 25 | 39 | – | – | – | – | – | CN1CCN(Cc2cccc(C(=O)/C=C/c3cccc(/C=C/C(=O)NO)c3)c2)CC1 | – |
| 6.2 | 44 | – | – | – | – | – | CN1CCN(c2cccc(C(=O)/C=C/c3ccc(/C=C/C(=O)NO)cc3)c2)CC1 | – |
| 17 | 23 | – | – | – | – | – | CN1CCN(Cc2cccc(C(=O)/C=C/c3ccc(/C=C/C(=O)NO)cc3)c2)CC1 | – |

| remaining at 0.5 h, 1 µM [2] [%] | remaining at 0.5 h, 1 µM [3] [%] | bioavailability [5] [%] | clearance [6] [mL/min/kg] | half-life [7] [h] | Vdss (Mus musculus [8]) [L/kg] | AUC(0-inf) [9] [ng·h/mL] | SMILES | also measured |
| --- | --- | --- | --- | --- | --- | --- | --- | --- |
| 56 | 47 | 5.5 | 79.2 | 9.7 | 31.9 | 1050 | CN1CCN(Cc2ccc(C(=O)/C=C/c3ccc(/C=C/C(=O)NO)nc3)cc2)CC1 | – |
| 44 | 62 | – | – | – | – | – | CN1CCN(c2ccccc2C(=O)/C=C/c2cccc(/C=C/C(=O)NO)c2)CC1 | – |
| 20 | 41 | – | – | – | – | – | CN1CCN(c2cccc(C(=O)/C=C/c3ccc(/C=C/C(=O)NO)nc3)c2)CC1 | – |
| 29 | 35 | 2 | 55.3 | 8.5 | 18.3 | 1510 | CN1CCN(c2cccc(C(=O)/C=C/c3cccc(/C=C/C(=O)NO)n3)c2)CC1 | – |
| 14 | 16 | – | – | – | – | – | O=C(/C=C/c1cc(/C=C/C(=O)c2ccccc2)ccn1)NO | – |
| 7.2 | 55 | – | – | – | – | – | CN1CCN(c2cccc(C(=O)/C=C/c3cccc(/C=C/C(=O)NO)c3)c2)CC1 | – |
| 2 | 5 | – | – | – | – | – | O=C(/C=C/c1ccc(/C=C/C(=O)c2ccccc2)cc1)NO | – |
| 57 | 58 | 2.9 | 44 | 8.6 | 13.9 | 1900 | CN1CCN(c2ccccc2C(=O)/C=C/c2cccc(/C=C/C(=O)NO)n2)CC1 | – |
| 35 | 62 | 3.1 | 98 | 8.27 | 20.1 | 849 | CN1CCN(Cc2ccccc2C(=O)/C=C/c2cccc(/C=C/C(=O)NO)c2)CC1 | – |
| 6 | 14 | – | – | – | – | – | O=C(/C=C/c1ccc(/C=C/C(=O)c2ccccc2)cn1)NO | – |
| 61 | 65 | 6.3 | 59.7 | 2.3 | 2.1 | 1400 | CN1CCN(c2ccccc2C(=O)/C=C/c2ccc(/C=C/C(=O)NO)nc2)CC1 | – |
| 4.2 | 56 | – | – | – | – | – | CN1CCN(Cc2ccccc2C(=O)/C=C/c2ccc(/C=C/C(=O)NO)cc2)CC1 | – |
| 5.9 | 40 | – | – | – | – | – | CN1CCN(c2ccc(C(=O)/C=C/c3cccc(/C=C/C(=O)NO)c3)cc2)CC1 | – |
| 40 | 67 | – | – | – | – | – | CN1CCN(Cc2ccccc2C(=O)/C=C/c2cccc(/C=C/C(=O)NO)n2)CC1 | – |
| – | – | 6.66 | 193 | 1.21 | 5.03 | 431 | O=C(/C=C/c1cccc(S(=O)(=O)Nc2ccccc2)c1)NO [BELINOSTAT] | – |
| – | – | 4.6 | 305 | 1.37 | 15.1 | 273 | Cc1[nH]c2ccccc2c1CCNCc1ccc(/C=C/C(=O)NO)cc1 [PANOBINOSTAT] | – |

| SMILES | remaining at 0.5 h, 1 µM [2] [%] | remaining at 0.5 h, 1 µM [3] [%] | bioavailability [5] [%] | clearance [6] [mL/min/kg] | half-life [7] [h] | Vdss (Mus musculus [8]) [L/kg] | AUC(0-inf) [9] [ng·h/mL] | also measured |
| --- | --- | --- | --- | --- | --- | --- | --- | --- |
| O=C(CCCCCCC(=O)Nc1ccccc1)NO [VORINOSTAT] | – | – | 12.1 | 127 | 0.5 | 1.2 | 657 | half-life (in vitro): 1 h; half-life [1]: 0.467 h; LBF (Mus musculus [10]): 90 mL/min/kg |
